TAAR1 ag = human TAAR1 agonism; AID 624467; CHO RD-HGA16 TAAR1, Fluo-8 calcium fluorescence; vehicle wells 0%, saturating PEA agonist 100%; activation, % at 3 µM; 0.99% of 360,000 active; Q96RJ0;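 active means activation above the mean activation of all test compounds in the run plus 3 SD, cut at about 38% in these data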
Target sequence (Q96RJ0 whole entry, looked up): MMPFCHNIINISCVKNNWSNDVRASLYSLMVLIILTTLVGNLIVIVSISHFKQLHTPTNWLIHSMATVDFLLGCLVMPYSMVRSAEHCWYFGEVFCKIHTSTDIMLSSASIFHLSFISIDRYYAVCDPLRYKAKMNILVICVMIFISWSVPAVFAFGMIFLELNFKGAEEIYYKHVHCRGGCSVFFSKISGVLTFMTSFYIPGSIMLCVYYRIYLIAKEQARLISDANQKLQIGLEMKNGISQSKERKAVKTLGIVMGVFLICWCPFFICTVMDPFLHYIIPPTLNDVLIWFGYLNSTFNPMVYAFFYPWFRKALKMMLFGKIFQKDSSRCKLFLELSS
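Repeats: no replicates (n 1) | Material: CHO-derived RD-HGA16 cells with stable Gα16 and human TAAR1 | Technique: Kinetic Fluo-8 calcium fluorescence | Schedule: 17-24 h seeding, 75 min 37 °C dye, 30 min RT | Evaluation: % activation from peak over basal fluorescence ratio, DMSO-to-PEA scaled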
OXTR potentiate = potentiates the human oxytocin receptor response. P30559. CHO-OTR cells, Fluo-8 calcium fluorescence, potentiator mode; 0% = oxytocin EC15, 100% = EC100. activation, % at 3 µM. 0.061% of 320,000 active;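 active means activation above that plate's cutoff, the mean activation of tested compounds plus 3 SD, cut at about 6.6% in these data, passing the limit was not always enough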;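 further: 100% uses oxytocin at 75 nM as the full agonist control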
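Measured by – Fluo-8 calcium dye fluorescence · Test system – human OTR in CHO cells · Dosing – one concentration, 3.0 µM compound · Controls – EC15 oxytocin alone as 0%, 75 nM oxytocin as 100% · Evaluation – normalized max/min fluorescence ratio, % activation · Timing – 6 min pre-incubation, 100 s read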
TAAR1 antag = antagonists of human TAAR1. Q96RJ0. inhibition, % at 3 µM. 1.5% of 360,000 active. CHO RD-HGA16 TAAR1, Fluo-8 calcium fluorescence, antagonist;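 active means inhibition above a per-plate cutoff, the mean inhibition of test compounds on that plate plus 3 SD, cut at about 49% in these data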;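 further: 0% = DMSO plus EC80 beta-PEA response and 100% = DMSO alone without agonist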
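Material: RD-HGA16 CHO cells with stable hTAAR1 and Gα16; Dosing: single nominal final test compound concentration of 3 µM; Schedule: seeding 17-24 h prior, 75-min 37 °C, 30-min RT dye loading; Detection: kinetic Fluo-8 calcium fluorescence measurement; Measure: % inhibition from peak post-agonist over basal fluorescence ratio; Benchmarks: vehicle and agonist controls.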
V1R ag counter = counter-screen for oxytocin receptor agonists: human V1a receptor agonists; P37288; CHO-V1R cells, Fluo-8 calcium fluorescence, agonist mode; 0% DMSO, 100% 3 nM vasopressin; activation, % at 3 µM; 0.25% of 320,000 active; AID 2797;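 active means activation above the mean activation of all tested compounds plus 3 SD, per screening run, cut at about 20% in these data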;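 further: signal is peak over basal fluorescence ratio across a 100 second FLIPR read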
Target sequence (P37288 whole entry, looked up): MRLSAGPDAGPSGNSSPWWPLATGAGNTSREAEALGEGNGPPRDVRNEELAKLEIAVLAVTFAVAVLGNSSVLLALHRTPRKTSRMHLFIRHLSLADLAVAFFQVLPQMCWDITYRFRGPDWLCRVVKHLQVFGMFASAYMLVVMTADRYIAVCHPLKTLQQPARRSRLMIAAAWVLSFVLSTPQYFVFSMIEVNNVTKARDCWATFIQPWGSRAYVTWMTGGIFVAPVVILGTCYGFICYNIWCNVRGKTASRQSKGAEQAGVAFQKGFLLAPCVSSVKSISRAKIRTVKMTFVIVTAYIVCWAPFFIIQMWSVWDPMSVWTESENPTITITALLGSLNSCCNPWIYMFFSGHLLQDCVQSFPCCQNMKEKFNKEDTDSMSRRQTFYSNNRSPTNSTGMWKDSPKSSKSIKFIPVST
OXTR ag = human OXTR agonism; 0.32% of 320,000 active; CHO-OTR cells, Fluo-8 calcium fluorescence; normalized: DMSO 0%, oxytocin 100%; AID 2435; activation, % at 3 µM;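 active means activation above the mean of all tested compounds plus 3 SD, cutoff set per screening run, cut at about 20% in these data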;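 further: peak over basal fluorescence ratio from a 100 s FLIPR kinetic read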
nonsel antag count = nonselective antagonist in TAAR1 antagonist counter-screen; 77% of 2,400 active; shares compounds with TAAR1 antag; AID 651780; counterscreen cell line, calcium fluorescence, antagonist mode; inhibition, % at 3 µM; in the data active means inhibition above about 22%;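 further: CHO-Ga16 host cells stimulated with ATP at an EC80 level; 0% = agonist EC80 plus vehicle and 100% = vehicle without agonist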
TAAR1 ant conf = confirmation of human TAAR1 antagonists. shares compounds with TAAR1 antag. inhibition, % at 3 µM. TAAR1-expressing cells, fluorescence antagonist read-out. AID 651785. 40% of 2,400 active; in the data active means inhibition above about 49%;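 further: CHO-Ga16 host cells challenged with agonist PEA near its EC80; 0% = agonist at EC80 plus vehicle and 100% = vehicle with no agonist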
Ga16 ag counter-1 = nonselective Ga16 agonism, counter-screen; shares compounds with TAAR1 antag; Ga16-expressing cells, calcium fluorescence, agonist counterscreen; activation, % at 3 µM; 18% of 2,400 active; AID 651953; in the data active means activation above about 12%;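 further: 0% = vehicle wells and 100% = saturating stimulus response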
TAAR1 ag counter = counter-screen for human TAAR1 antagonists: TAAR1 agonists | shares compounds with TAAR1 antag | hTAAR1 cell line, fluorescence activation, agonist mode | activation, % at 3 µM | 2% of 2,400 active | AID 651955; in the data active means activation above about 37%;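 further: CHO cells stably expressing TAAR1 with calcium dye readout; 0% = DMSO vehicle and 100% = full agonist response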
TAAR1 ag confirm = confirmation of human TAAR1 agonists. shares compounds with TAAR1 ag. CHO RD-HGA16 TAAR1, Fluo-8 calcium fluorescence; scaled: DMSO 0%, maximal phenethylamine 100%. activation, % at 3 µM. 82% of 2,400 active. AID 651783;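 active means activation above a cutoff set at the run's mean compound activation plus 3 SD, cut at about 39% in these data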
Ga16 ag counter-2 = counter-screen for TAAR1 agonists: nonselective agonists in parental cells. shares compounds with TAAR1 ag. CHO-Ga16 parental, Fluo-8 calcium fluorescence; normalized to maximal ATP response, DMSO zero. activation, % at 3 µM. 50% of 2,400 active. AID 651787;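 active means activation above the run cutoff, the mean activation over all tested wells plus 3 SD, cut at about 12% in these data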;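 further: 0% = DMSO wells and 100% = maximal ATP response on the peak over basal ratio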
TAAR1 desensitize = counter-screen for human TAAR1 agonists: agonists that desensitize TAAR1; shares compounds with TAAR1 ag; CHO RD-HGA16 hTAAR1, Fluo-8 calcium, beta-PEA response inhibition; inhibition, % at 3 µM; 46% of 2,400 active; AID 651951;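 active means inhibition above the run cutoff, the mean inhibition of all test compounds plus 3 SD, cut at about 49% in these data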;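 further: beta-PEA stimulus applied at its EC80; loss of beta-PEA calcium signal after compound pretreatment read as receptor desensitization; 0% = DMSO with beta-PEA at EC80 and 100% = DMSO alone without agonist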
Ga16 antag count = nonselective Ga16 antagonist in TAAR1 agonist counter-screen | shares compounds with TAAR1 ag | CHO-Ga16 ATP-induced calcium, Fluo-8 fluorescence | 39% of 2,400 active | AID 651952 | inhibition, % at 3 µM;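 active means inhibition above the plate's mean compound inhibition plus 3 SD, computed per plate, cut at about 22% in these data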;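 further: 0% = EC80 ATP with DMSO and 100% = DMSO wells without ATP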
* = called active by the depositor; · = no result given. In the library only some 2.3% were active in any assay of this set; here they are far more common.

SMILES	TAAR1 ag	OXTR potentiate	TAAR1 antag	V1R ag counter	OXTR ag	nonsel antag count	TAAR1 ant conf	Ga16 ag counter-1	TAAR1 ag counter	others
CCC(C)N1C(=O)NC(=O)C2(Cc3c(ccc4ccccc34)N(C)C2)C1=O (configuration not stated)	23	-6	56*	-1	-3	33*	52*	9	8
NCC(=O)c1ccccc1	89*	·	53*	·	·	·	·	·	·	TAAR1 ag confirm=89*;Ga16 ag counter-2=7;TAAR1 desensitize=88*;Ga16 antag count=2
C[C@H]1CN([C@@H](C)CO)C(=O)CCCn2nncc2CO[C@@H]1CN(C)C(=O)Oc1ccccc1	1	·	-26	·	·	·	·	·	·
COC(=O)C1=C(c2ccc(Cl)c(C(F)(F)F)c2)C[C@@H]2CC[C@H]1N2C(=O)NCCCOC(C)C	·	-5	·	-1	-1	·	·	·	·
CCCCn1nnnc1C(CCc1ccccc1)N1CCC(n2c(=O)[nH]c3ccccc32)CC1 (configuration not stated)	11	·	67*	·	·	19	45	7	27
COc1ccc2nc(-c3ccc(CN4CCC(n5nnc6ccccc65)CC4)cc3)c(-c3ccccc3)nc2c1	1	·	50*	·	·	18	29	3	8
Cc1cccc(C)c1-n1nnnc1C(CCc1ccccc1)N1CCC(n2c(=O)[nH]c3ccccc32)CC1 (configuration not stated)	4	·	16	·	·	·	·	·	·
CCC(c1nnnn1Cc1ccccc1)N1CCC(n2c(=O)[nH]c3ccccc32)CC1 (configuration not stated)	24	·	72*	·	·	35*	56*	11	14
C[C@]12CC[C@H](O)CC1=CC[C@@H]1[C@@H]2CC[C@]2(C)C(=O)CC[C@@H]12	7	-9	-21	1	-1	·	·	·	·
C=C1C(C)C2C(Cc3ccccc3)NC(=O)C23OC(=O)/C=C/C(O)CCCC(C)C/C=C/C3C1O (configuration not stated)	18	·	70*	·	·	21	50*	13*	16
COc1ccc(CCN)cc1O	47*	-10	8	0	1	·	·	·	·	TAAR1 ag confirm=62*;Ga16 ag counter-2=0;TAAR1 desensitize=22;Ga16 antag count=9
C=C(C)[C@@H]1C2C(=O)O[C@H]1[C@H]1OC(=O)[C@@]34OC3C[C@]2(O)[C@@]14C (some centres not stated)	1	-7	3	0	0	·	·	·	·
COC(=O)C1=C(c2ccc(F)cc2OCc2ccccc2)C[C@@H]2CC[C@H]1N2C(=O)NCc1cccc(OC)c1	11	-3	74*	2	2	29*	42	4	1
COc1ccc(-n2c(/C=C/c3ccc(O)c(OC)c3)nc3ccccc3c2=O)cc1	7	-10	59*	2	2	29*	43	7	4
CCC(c1nnnn1-c1ccc(OC)cc1)N1CCC(n2c(=O)[nH]c3ccccc32)CC1 (configuration not stated)	14	·	36	·	·	·	·	·	·
Cc1ccc2nc(-c3ccc(CN4CCC(n5nnc6ccccc65)CC4)cc3)c(-c3ccccc3)nc2c1	1	·	75*	·	·	27*	38	3	0
COC(=O)C1=C(c2ccccc2OCc2ccccc2)C[C@@H]2CC[C@H]1N2C(=O)NCc1ccc(OC)c(OC)c1	14	-5	28	-1	-2	·	·	·	·
C/C=C1\NC(=O)[C@H](C)NC(=O)[C@@H](NC(=O)[C@H](Cc2ccc(O)cc2)NC(=O)[C@@H](NC(=O)/C(C)=C/C)C(C)C)[C@@H](C)OC(=O)[C@H](CCCc2ccc(O)cc2)NC(=O)[C@@H](CCC(=O)O)NC1=O	2	·	-12	·	·	·	·	·	·
CCC(=NCCc1ccccc1)c1c(O)[nH]c(=O)[nH]c1=O	·	-8	·	1	1	·	·	·	·	Ga16 ag counter-2=3;Ga16 antag count=4
CCOC(=O)CC(SP1(=S)OCC2(CCCCC2)CO1)C(=O)OCC (configuration not stated)	1	·	58*	·	·	17	29	4	1
Cn1cc(C(=O)N2CCOCC2)c2ccccc21	4	0	-7	0	0	·	·	·	·
O=C1NC(=O)N(c2ccccc2)C(=O)/C1=C/c1ccc(Sc2ccccc2)o1	·	-9	·	1	2	·	·	·	·
COc1cc(CNCCc2ccc3c(c2)OCO3)cc(OC)c1OC	3	-13	-7	1	2	·	·	·	·
COC(=O)C1=C(c2ccc(F)cc2OCc2ccccc2)C[C@@H]2CC[C@H]1N2C(=O)NCCOc1ccc(OC)cc1	5	-7	59*	2	0	18	26	2	2
C[C@]12CCC3C(CC[C@H]4C[C@@H](O)CC[C@]34C)C1=CC[C@@H]2O (some centres not stated)	15	·	29	·	·	·	·	·	·
CCCCCSc1cc(OC)c(CCNC)cc1OC	37	-16	-10	7	13	·	·	·	·
CC(C)[C@H]1C(=O)N2CCC[C@H]2[C@]2(O)O[C@](NC(=O)[C@@H]3C=C4c5cccc6[nH]cc(c56)C[C@H]4N(C)C3)(C(C)C)C(=O)N12	·	-2	·	2	0	·	·	·	·
CCOP(=O)(OCC)/C(C#N)=C/c1ccoc1	1	·	-8	·	·	·	·	·	·
O=P(Nc1ccccc1)(Nc1ccccc1)Oc1ccc(Cl)cc1	·	-8	·	0	0	·	·	·	·
